Common to all, as to format: cell-based
Assay [1] has as its system MDA-MB-231 cells. The assay can be described thus: Transwell invasion assay. Summed up:
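MDA-MB-231 breast cancer cells were obtained from ATCC and verified by SNP-CGH for characteristic cytogenetic changes. The panel included empty-vector parental cells and cells overexpressing full-length human NCKAP1 from a lentiviral vector. Cells were exposed to the RAC1-inhibitor test compound, with a dose series in one set. Invasion was read out in Transwell invasion assays run as previously described.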

Assay [2] concerns MDA-MB-231 cells. The assay can be described thus: Cell proliferation assay. The following applies: MDA-MB-231, NSC23766 treatment; Supplementary Figure 4.
Assay [3] has as its system Hs578T cells. In words: Transwell invasion assay. The settings on record: dose series, Figure 4d.
In assay [4] the test system is Hs578T cells. The assay can be described thus: Cell proliferation assay. The following applies: NSC23766 treatment, Supplementary Figure 4.
Assay [5] deals with WASF3. The assay can be described thus: Western blotting of WASF3 complex protein levels. The following applies: MDA-MB-231 and Hs578T cells, western blot; Figure 4e.
Assay [6] deals with WASF3 complex (Homo sapiens, UniProt Q7L576). In words: Immunoprecipitation of the WASF3 complex. The following applies: IP of WASF3 from MDA-MB-231 cells, Figure 4f.
WASF3 complex, sequence (Q7L576 whole entry, one chain of several): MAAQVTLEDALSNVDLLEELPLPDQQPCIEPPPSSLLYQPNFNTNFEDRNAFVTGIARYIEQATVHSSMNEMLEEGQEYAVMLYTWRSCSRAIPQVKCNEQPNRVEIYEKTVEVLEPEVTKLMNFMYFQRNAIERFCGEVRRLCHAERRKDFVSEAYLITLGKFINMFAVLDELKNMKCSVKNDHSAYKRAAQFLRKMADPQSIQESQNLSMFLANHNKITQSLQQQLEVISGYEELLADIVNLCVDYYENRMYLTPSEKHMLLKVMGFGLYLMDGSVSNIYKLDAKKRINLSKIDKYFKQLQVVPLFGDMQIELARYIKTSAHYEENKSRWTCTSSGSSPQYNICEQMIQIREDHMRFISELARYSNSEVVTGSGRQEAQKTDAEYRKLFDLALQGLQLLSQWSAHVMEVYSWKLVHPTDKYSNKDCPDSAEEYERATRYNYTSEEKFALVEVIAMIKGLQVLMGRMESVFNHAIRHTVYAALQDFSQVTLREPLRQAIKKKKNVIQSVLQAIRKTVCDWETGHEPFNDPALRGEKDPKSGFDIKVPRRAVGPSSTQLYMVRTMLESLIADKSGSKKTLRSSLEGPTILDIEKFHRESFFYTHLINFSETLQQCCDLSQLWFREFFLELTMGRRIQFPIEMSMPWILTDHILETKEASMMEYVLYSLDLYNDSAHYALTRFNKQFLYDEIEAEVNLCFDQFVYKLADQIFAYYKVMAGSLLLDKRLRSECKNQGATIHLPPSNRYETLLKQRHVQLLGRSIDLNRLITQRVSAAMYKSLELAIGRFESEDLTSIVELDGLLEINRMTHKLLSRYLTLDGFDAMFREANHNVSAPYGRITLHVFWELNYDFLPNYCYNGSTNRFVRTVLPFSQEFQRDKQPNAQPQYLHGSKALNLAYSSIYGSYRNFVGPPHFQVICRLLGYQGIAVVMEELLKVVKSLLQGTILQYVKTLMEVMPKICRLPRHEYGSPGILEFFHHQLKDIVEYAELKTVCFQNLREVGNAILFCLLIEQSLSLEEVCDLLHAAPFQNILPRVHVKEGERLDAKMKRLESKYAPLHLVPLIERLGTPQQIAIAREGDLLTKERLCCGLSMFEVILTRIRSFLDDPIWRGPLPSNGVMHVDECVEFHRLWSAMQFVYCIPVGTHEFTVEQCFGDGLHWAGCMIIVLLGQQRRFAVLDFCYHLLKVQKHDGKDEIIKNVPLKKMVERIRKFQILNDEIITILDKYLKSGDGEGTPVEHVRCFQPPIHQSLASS

SMILES strings stand for the structures.

As for `CCN(CC)CCCC(C)Nc1nc(C)cc(Nc2ccc3nc(C)cc(N)c3c2)n1` (stereo not shown) [NSC23766], the effect on invasion result in assay [1] (MDA-MB-231, dose series, Figure 4d) is recorded as “dose-dependent reduction in invasion”; in assay [1] (MDA-MB-231 cells overexpressing NCKAP1, Transwell, Figure 4h), “significant reduction in invasion”; in assay [1] (MDA-MB-231 parental cells containing the empty vector (EV), Transwell, Figure 4h), “significant reduction in invasion”; in assay [3] it was “dose-dependent reduction in invasion”. The “effect on cell proliferation” value in assay [2] and in assay [4] was “without affecting cell proliferation” throughout. Besides, the “protein levels of WASF3, NCKAP1 and RAC1” value in assay [5] is recorded as “does not affect protein levels of either WASF3, NCKAP1 or RAC1”. Further, the “RAC1 binding to the WASF3 complex” value in assay [6] (high dose 50 µM) was “significantly inhibited”. Also, the WASF3 phosphorylation entry in assay [6] (high dose 50 µM) was “significantly inhibited”. Moreover, the “engagement of NCKAP1 with the WASF3 complex” value in assay [6] is on record as “does not disrupt engagement of NCKAP1 with the WASF3 complex”.
